# Legend:
# Klebsiella aerogenes = assay: Bacteriostatic activity against Enterobacter aerogenes LMG 02094 assessed as inhibition of bacterial growth; assay type: functional
# Summary of the method: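 A standard MIC plate (128–2 μM, cMHB, 20 h, 37 °C) was read at OD600. Each well then seeded at 10% a fresh compound-free cMHB plate, grown another 20 h at 37 °C and read at OD600. No growth at the same concentration in both plates counted as bactericidal. Growth above the MIC counted as bacteriostatic. Done in triplicate.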
# Escherichia coli = assay: Antibacterial activity against Escherichia coli LMG 8223; assay type: functional, organism-based; details: DDE = dose-dependent effect
# Summary of the method: (§1)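 Cultures were inoculated at 2% and grown at 37 °C, with OD600 read every 5 min for 8 h. NDI-10 was added at exponential-phase onset (~3 h). Concentrations were 32, 16, 8 and 4 μM for E. coli, and 16, 8, 4 and […] μM for the Gram-positive strains.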
# Staphylococcus aureus = assay: Antibacterial activity against Staphylococcus aureus LMG 8224; assay type: functional, organism-based; details: DDE = dose-dependent effect; summary of the method: as §1
# DNA = assay: Stabilization of Staphylococcus aureus in G-quadruplex DNA GGA AGG AGG GGT GAC AGG G assessed as melting temperature at 10 uM incubated for 16 hrs […]; assay type: nucleic-acid assay
# Summary of the method: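 Readout was CD melting, not FRET: 2.5 μM oligonucleotide in 10 mM lithium cacodylate pH 7.4 with KCl set per sequence (initial Tm 60-70 °C). Annealed 95 °C 5 min, cooled to room temperature over 4 h, then ligand 10 μM (4 equiv) equilibrated 16 h at 20 °C. Ellipticity at 260 nm tracked every 0.1 °C, 20-95 °C at 5 °C/min; Tm by van't Hoff two-state fit.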
smiles,measurement,setting,value
CN(C)CCCn1c(=O)c2ccc3c(=O)n(CCCN(C)C)c(=O)c4c5[nH]c6ccccc6[nH]c5c(c1=O)c2c34.O=C(O)C(F)(F)F.O=C(O)C(F)(F)F,MIC,Klebsiella aerogenes,> 128 µM
same,Activity,Escherichia coli,Dde
same,Activity,Staphylococcus aureus,Dde
same,Tm,DNA,> 95 °C

# — ChEMBL document CHEMBL5154669, “G-Quadruplex DNA as a Target in Pathogenic Bacteria: Efficacy of an Extended Naphthalene Diimide Ligand and Its Mode of Action” (J Med Chem, 2022)
